Measurements of several laboratories.
Protocols differ between the studies behind these lines.
Cell line: MCF7
Effect on: cell growth or viability

Compound | assay | setting | quantity | value
COc1ccccc1/C=C/C(=O)c1ccc(OC)c(S(N)(=O)=O)c1 | SRB | 10 µM | inhibition | 92%
CCCCCCCCCCCCNC(=S)NCCCC[C@H](NS(C)(=O)=O)C(=O)N[C@@H](C)C(=O)N[C@@H](CCCNC(=N)N)C(N)=O | MTT | 72 h | EC50 | 63.7 to 84.3 µM
CCOc1cc(-c2nc3ccccc3[nH]2)ccc1O | MTT | 48 h | IC50 | 59.2 µM
COc1ccc(C(=O)/C=C/c2ccc3c(c2)OCCO3)cc1S(N)(=O)=O | SRB | 10 µM | inhibition | 77%
COc1cc(C(CC(N)=O)NCCc2ccc(O)c(O)c2)ccc1O (stereo not shown) | MTT | – | TGI | 52 µM
Clc1ccc(-c2nc3ccccc3n2Cc2ccccc2)cc1Cl | MTT | – | IC50 | 62.4 µM
CC(C)c1cnn2c(NCc3ccccc3)cc(NC[C@H]3CCNC[C@@H]3O)nc12 | – | 0.1 µM, 9 days | inhibition | ~50%
Clc1ccc(-c2nc3ccccc3n2Cc2ccccc2)cc1 | MTT | – | IC50 | 40.2 µM
CC/C(=C(\c1ccccc1)c1ccc(OCCN(C)C)cc1)c1ccccc1 | ATP luminescence | 72 h | EC90 | 32.2 µM
COc1ccc(C(=O)/C=C/c2ccc(Cl)c(Cl)c2)cc1S(N)(=O)=O | SRB | 10 µM | inhibition | 149%
COc1cccc2c1C(=O)c1c(O)c3c(c(O)c1C2=O)C[C@@](O)(C(=O)CO)C[C@@H]3O[C@H]1C[C@H](N)[C@H](O)[C@H](C)O1 | MTT | – | TGI | 0.21 µM
CSc1ccc(-c2nc3ccc(C)cc3n2Cc2ccccc2)cc1 | MTT | – | IC50 | 29 µM
COc1ccc(C(=O)/C=C/c2ccc3ccccc3c2)cc1S(N)(=O)=O | SRB | 10 µM | inhibition | 175%
Cc1ccc2nc(-c3ccc4c(c3)OCO4)[nH]c2c1 | MTT | 48 h | IC50 | > 100 µM
C[C@@H](NC(=O)[C@H](CCCCNC(=O)C(F)(F)F)NS(C)(=O)=O)C(=O)N[C@@H](CCCNC(=N)N)C(N)=O | MTT | 72 h | EC50 | 47.6 to 62.8 µM
COc1ccc(C(=O)/C=C/c2cccc(Cl)c2)cc1S(N)(=O)=O | SRB | 10 µM | inhibition | 167%
CCCCCCCCCCCCNC(=O)NCCCC[C@H](NS(C)(=O)=O)C(=O)N[C@H](C)C(=O)N[C@@H](CCCNC(=N)N)C(N)=O | MTT | 72 h | EC50 | 69.2 to 78.9 µM
C=CCn1c(-c2ccc([N+](=O)[O-])cc2)nc2ccccc21 | MTT | – | IC50 | 34.1 µM
COc1ccc(C(=O)/C=C/c2cccnc2)cc1S(N)(=O)=O | SRB | 10 µM | inhibition | 93%
COc1ccc(Cc2nc(/N=C3\NC(=O)N(C)C3=O)n(C)c2Cc2ccc(O)cc2)cc1 | – | – | EC50 | 5.9 µM
Cc1ccc2nc(-c3ccncc3)[nH]c2c1 | MTT | 48 h | IC50 | 54.6 µM
COc1cc(C(CC(=O)c2ccc(C)cc2)NCCc2ccc(O)c(O)c2)ccc1O (stereo not shown) | MTT | – | TGI | 10.1 µM
Cc1ccc2nc(-c3ccc(Cl)cc3)n(Cc3ccccc3Cl)c2c1 | MTT | – | IC50 | 59.8 µM
COc1ccc(C(=O)/C=C/c2cccc(Br)c2)cc1S(N)(=O)=O | SRB | 10 µM | inhibition | 177%
C[C@]12CC[C@@H]3c4ccc(O)cc4CC[C@H]3[C@@H]1CC[C@@H]2O | ATP luminescence | 72 h | EC90 | 53.5 µM
COc1cc(CNC(=O)CCCC/C=C/C(C)C)ccc1O | SRB | 10 µM | inhibition | 24%
COc1ccc(C(=O)/C=C/c2cccc(Cl)c2Cl)cc1S(N)(=O)=O | SRB | 10 µM | inhibition | 140%
COc1cc(C(CC(=O)c2ccc(Br)cc2)NCCc2ccc(O)c(O)c2)ccc1O (stereo not shown) | MTT | – | TGI | 0.4 µM
